As usually defined, the pKa is the negative logarithm of the acid dissociation constant.

Calls of active or inactive are those of the source. No cut-off for these calls is given here.

A short description of data set [1]: (§1) Positive inotropic activity in cat heart papillary muscle assessed as increase in contractile force at 10 ug/mL measured for 5 to 30 mins. Format: functional, Felis catus, Muscle tissue. The essentials: (§2)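 Right-ventricular cat papillary muscles in Krebs–Henseleit at 37 °C, field-stimulated at 1/s (4–10 ms, 6–10 V). Muscles equilibrated about 90 min, until force fell to 25–30% of original. Compound added and force recorded at 5, 10, 20 and 30 min, followed by ouabain 0.5 μg/mL. Positives were retested on three more preparations at ≥3 concentrations. Scored as mg increase in contractile force.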

For data set [2], the species on record is Felis catus. Nature of the data set: Positive inotropic activity in cat heart papillary muscle assessed as increase in contractile force up to 10 ug/mL measured for 5 to 30 mins in presence of beta-adrenergic inhibitor sotalol. The class given is functional, tissue-based. The essentials:
(§3)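 Cat right-ventricular papillary muscle in Krebs–Henseleit at 37 °C, electrically driven at 1/s. Force recorded 5–30 min after compound, in the presence of the β-blocker sotalol at 10 μg/mL. Scored as mg increase in contractile force.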

The nature of data set [3]: Positive inotropic activity in cat heart papillary muscle assessed as concentration required to increase contractile force by 500 mg measured for 5 to 30 mins. Format: functional, Felis catus, Muscle tissue. The essentials:
as §2

Data set [4] in a line: Positive inotropic activity in cat heart papillary muscle assessed as increase in contractile force at 2.5 ug/mL measured for 5 to 30 mins. The class given is functional, Felis catus, Muscle tissue. The essentials: as §2
The species named for data set [5] is Felis catus. The data set is described as follows: Positive inotropic activity in cat heart papillary muscle assessed as increase in contractile force at 10 ug/mL measured for 5 to 30 mins in presence of beta-adrenergic inhibitor sotalol. Format: functional, tissue-based. The essentials: as §3
For data set [6], the species on record is Felis catus. Nature of the data set: Positive inotropic activity in heart papillary muscle isolated from reserpine-treated cat assessed as increase in contractile force at 10 ug/mL measured for 5 to 30 mins. Format: functional, tissue-based. To be noted: Muscle tissue. The method in brief: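 Cats pretreated with reserpine 0.5 mg/kg ip before papillary muscle isolation. Right-ventricular muscles kept in Krebs–Henseleit at 37 °C, stimulated at 1/s, and force recorded at 5–30 min after compound addition.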

The species named for data set [7] is Felis catus. Nature of the data set: (§4) Positive inotropic activity in cat heart papillary muscle assessed as increase in contractile force at 0.63 ug/mL measured for 5 to 30 mins. The class given is functional. Conditions: Muscle tissue. The method in brief:
(§5)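 Right-ventricular papillary muscles from cat hearts in a 100-mL bath of Krebs–Henseleit solution at 37 °C, driven electrically with square waves of 4–10 ms, 6–10 V, 1/s. Equilibrated about 90 min until force fell to 25–30% of initial. Compound added, contractile force read at 5, 10, 20 and 30 min, then ouabain 0.5 μg/mL as a responsiveness check. Positive inotropy means a rise above 20%.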

The species named for data set [8] is Felis catus. The description is as §1. To be noted: Muscle tissue. The class given is functional. The essentials: as §2
Data set [9] in a line: as §4. The class given is functional, Felis catus, Muscle tissue. The essentials:
as §5

Data set [10] is described as follows: Inhibition of guinea pig kidney Na+-K+ dependent ATPase preincubated for 30 mins measured after 10 to 20 mins. On the set-up: species or system Cavia porcellus. Conditions: read-out: I50. The method in brief: (§6)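 Partially purified membrane ATPase from calf heart or guinea pig renal cortex. Inhibitor plus enzyme were preincubated 30 min at 10× final concentrations, then added to the otherwise complete assay system. Incubated at 37 °C under air, with aliquots taken at 10 and 20 min. Liberated phosphate measured by the Lowry–Lopez method. I50 came from log inhibitor vs percent inhibition lines, at least three points.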

The nature of data set [11]: Inhibition of guinea pig kidney Na+-K+ dependent ATPase after 10 to 20 mins. Also on record: species or system Cavia porcellus. To be noted: read-out: I50. The essentials:
(§7)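 Partially purified membrane ATPase from calf heart or guinea pig renal cortex. Reaction started by final addition of enzyme. Incubated at 37 °C under air, with aliquots taken at 10 and 20 min. Liberated phosphate measured by the Lowry–Lopez method. I50 came from log inhibitor vs percent inhibition lines, at least three points. This was done only where acute inhibition was >50% at 1 × 10⁻³ M.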

The nature of data set [12]: Dissociation constant, pKa of the compound. Format: physicochemical. The essentials: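 pKa determined in water or in 30% EtOH–70% H2O, depending on compound.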
Data set [13] is described as follows: Inhibition of calf heart Na+-K+ dependent ATPase preincubated for 30 mins measured after 10 to 20 mins. Also on record: species or system Bos taurus. To be noted: read-out: I50. The method in brief: as §6
A short description of data set [14]: Inhibition of calf heart Na+-K+ dependent ATPase after 10 to 20 mins. Also on record: species or system Bos taurus. Conditions: read-out: I50. The method in brief:
as §7

Data set [15] can be described thus: Positive inotropic activity in cat heart papillary muscle assessed as increase in contractile force at 0.156 ug/mL measured for 5 to 30 mins. Format: functional, Felis catus, Muscle tissue. The method in brief: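 Right-ventricular cat papillary muscles in Krebs–Henseleit solution at 37 °C, paced at 1/s (4–10 ms, 6–10 V square waves). Equilibrated about 90 min; compound added once force had fallen to 25–30% of original (1.5–2 h). Force recorded 5, 10, 20 and 30 min after addition, then ouabain 0.5 μg/mL added. Increase over 20% scored positive. Actives retested on three further preparations at ≥3 concentrations.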

Take `C/N=C(\NCC1CC1)C(Cl)(Cl)Cl.Cl`: the Activity in data set [1] is listed as more than 600 mg. For the same compound, the result in the data set filed under Felis catus [2] was Active.

As for `Cl.N=C(NCCCO)C(Cl)(Cl)Cl`, the figures for the Activity in data set [3], in [1] and in data set [4] were more than 10 µg/mL, 201 mg and less than 200 mg, respectively. Further, the outcome in the data set filed under Felis catus [2] was Active.

In the case of `C=CCNC(=N)C(Cl)(Cl)Cl.Cl`, the Activity in data set [3] was 2.78 µg/mL; in [1] it was more than 600 mg; in [4] it was 201 mg. In addition, the outcome in the data set listed under Felis catus [5] and in the data set listed under Felis catus [7] was inactive. In the data set listed under Felis catus [6], the outcome was Active.

For the compound `N=C(NCC(O)c1ccccc1)C(Cl)(Cl)Cl` (configuration not stated), in data set [1], the Activity is more than 600 mg. Further, the outcome in the data set listed under Felis catus [2] was Active.

As for `N=C(Nc1ccccc1)C(Cl)(Cl)Cl`, the outcome in the data set filed under Felis catus [8] was inactive.

As to `CN(C)C(=N)C(Cl)(Cl)Cl.Cl`, in data set [1], the Activity is more than 600 mg. Further, the outcome in the data set listed under Felis catus [2] was Active.

`Cc1ccc(CNC(=N)C(Cl)(Cl)Cl)cc1.Cl`: the Activity in data set [3] is 8.43 µg/mL; in data set [1], more than 600 mg; in data set [9], less than 200 mg; in data set [4], less than 200 mg. Moreover, in the data set filed under Felis catus [2], the outcome was Active.

`Cl.N=C(NCCc1ccc(O)c(O)c1)C(Cl)(Cl)Cl`: the Activity in [3] was more than 10 µg/mL; in [1] it was 201 mg; in [4], less than 200 mg. In addition, the result in the data set listed under Felis catus [5] and in the data set filed under Felis catus [7] was inactive.

In the case of `CC(=O)Nc1ccc(OCC(O)CNC(=N)C(Cl)(Cl)Cl)cc1` (configuration not stated), the Activity in data set [1] stood at 201 mg. For the same compound, the outcome in the data set filed under Felis catus [2] was Active.

With `COC(CNC(=N)C(Cl)(Cl)Cl)COc1ccccc1` (configuration not stated), the Activity in data set [1] was 201 mg. For the same compound, the result in the data set listed under Felis catus [2] was Active.

In the case of `N=C(NCC(O)COc1ccccc1)C(Cl)(Cl)Cl` (configuration not stated), the Activity in data set [1] amounted to 201 mg. In the data set filed under Felis catus [2], the outcome was Active.

Turning to `N=C(NCCc1ccccc1)C(Cl)(Cl)Cl`, the outcome in the data set filed under Felis catus [8] was inactive.

As to `ClC(Cl)(Cl)C1=NCCN1`, the Activity is 4.86 µg/mL in data set [3], more than 600 mg in data set [1], less than 200 mg in data set [9] and 201 mg in [4]. The outcome in the data set listed under Felis catus [2] was Active.

As for `Cl.N=C(NCCCNC(=N)C(Cl)(Cl)Cl)C(Cl)(Cl)Cl`, the Activity was more than 10 µg/mL in data set [3] and less than 200 mg in [1]. For the same compound, the outcome in the data set filed under Felis catus [2] was Active.

For the compound `COc1cccc(CNC(=N)C(Cl)(Cl)Cl)c1.Cl`, the Activity was more than 10 µg/mL in [3] and 201 mg in data set [1]. Moreover, in the data set listed under Felis catus [2], the outcome was Active.

Take `COc1ccc(CNC(=N)C(F)(Cl)Cl)cc1`: the IC50 is 2 µM in [10], 15 µM in data set [11], 2 µM in [13] and 20 µM in data set [14]. The compound also returned a pKa in data set [12] of 6.18.

Take `Cl.N=C(NCC1CC1)C(Cl)(Cl)Cl`: the Activity was 3.21 µg/mL in data set [3], 201 mg in [1], less than 200 mg in data set [9] and 201 mg in data set [4]. Further, the result in the data set filed under Felis catus [6] and in the data set listed under Felis catus [2] was Active.

For the compound `N=C(NCc1cn(C(=O)c2ccccc2)c2ccccc12)C(Cl)(Cl)Cl`, the Activity in data set [3] is 6.2 µg/mL; in data set [1], more than 600 mg; in [9], less than 200 mg; in [4], 201 mg. Also, the result in the data set listed under Felis catus [6] and in the data set listed under Felis catus [2] was Active.

As to `Cn1cc(CNC(=N)C(Cl)(Cl)Cl)c2ccccc21`, the Activity in data set [1] was 201 mg. Also, the result in the data set filed under Felis catus [2] was Active.

As to `COc1ccccc1CNC(=N)C(Cl)(Cl)Cl.Cl`, the Activity was 4.75 µg/mL in data set [3], 201 mg in data set [1], less than 200 mg in data set [9] and 201 mg in data set [4]. Besides, the result in the data set listed under Felis catus [6] and in the data set listed under Felis catus [2] was Active.

On to `C=CCN/C(=N\C)C(Cl)(Cl)Cl.Cl`, for which the Activity was 3.89 µg/mL in [3], more than 600 mg in [1] and 201 mg in data set [4]. Besides, the result in the data set listed under Felis catus [7] was inactive. Moreover, in the data set listed under Felis catus [2], the result was Active.

Regarding `C=CCN(CC=C)C(=N)C(Cl)(Cl)Cl`, the result in the data set listed under Felis catus [8] was inactive.

Regarding `C=CCN(C)C(=N)C(Cl)(Cl)Cl.O=C(O)/C=C\C(=O)O`, the Activity in data set [3] was 5.47 µg/mL; in [1] it was more than 600 mg; in data set [9], less than 200 mg; in data set [4] it was 201 mg. The result in the data set listed under Felis catus [2] was Active.

Consider `N=C(NCCc1ccc(O)cc1)C(Cl)(Cl)Cl`, for which the Activity in data set [1] is recorded as more than 600 mg. Besides, the result in the data set filed under Felis catus [2] was Active.

As to `CC(=O)OC(CNC(=N)C(Cl)(Cl)Cl)COc1ccccc1.Cl` (configuration not stated), the Activity in data set [3] is 4.96 µg/mL; in data set [1] it was more than 600 mg; in data set [9], less than 200 mg; in [4] it was 201 mg. In addition, the IC50 in data set [13] turned out to be 70 µM; in data set [14], 170 µM. Also, the outcome in the data set filed under Felis catus [6] and in the data set listed under Felis catus [2] was Active.

Consider `C/N=C(\N(C)C)C(Cl)(Cl)Cl`, for which the result in the data set listed under Felis catus [5] was inactive.

Regarding `O=C(NCCO)C(Cl)(Cl)Cl`, the outcome in the data set filed under Felis catus [8] was inactive. Besides, in the data set listed under Felis catus [2], the result was Active.

Take `COc1ccc(CNC(=N)C(Cl)(Cl)Br)cc1`: the pKa in data set [12] worked out at 6.15.

`C[C@H](NC(=N)C(Cl)(Cl)Cl)c1ccccc1.Cl`: the values for the Activity in [3] and in data set [1] were more than 10 µg/mL and less than 200 mg, respectively. Besides, the outcome in the data set filed under Felis catus [2] was Active.

As to `CCCNC(=N)C(Cl)(Cl)Cl.Cl`, the Activity in [15] was less than 200 mg; in data set [3], 2.22 µg/mL; in [1], more than 600 mg; in data set [4] it was 201 mg. Further, in the data set filed under Felis catus [2], the result was Active.

Regarding `N=C(NCCO)C(Cl)(Cl)Cl`, the results for the Activity in [3], in [1] and in [4] were 5.5 µg/mL, more than 600 mg and less than 200 mg, respectively. Also, the outcome in the data set filed under Felis catus [7] was inactive. Besides, the outcome in the data set listed under Felis catus [2] was Active.

In the case of `Cl.N=C(N)C(Cl)(Cl)Cl`, the Activity in data set [3] was 2.68 µg/mL; in [1] it was more than 600 mg; in data set [9], less than 200 mg; in data set [4] it was 201 mg. In addition, the result in the data set filed under Felis catus [6] and in the data set listed under Felis catus [2] was Active.

As to `C[C@@H](NC(=N)C(Cl)(Cl)Cl)c1ccccc1`, the result in the data set filed under Felis catus [8] was inactive.

Consider `N=C(NCc1ccccc1)C(Cl)(Cl)Cl`, for which the Activity in data set [1] is on record as less than 200 mg. Further, the result in the data set filed under Felis catus [2] was Active.

Take `ClC(Cl)(Cl)C1=NCCCN1`: the Activity was less than 200 mg in data set [15], 2.77 µg/mL in data set [3], more than 600 mg in data set [1] and 201 mg in data set [4]. The result in the data set listed under Felis catus [5] was inactive.

Source of the values: ChEMBL document CHEMBL3244020, “Trichloroacetamidines, a new class of positive inotropic agents” (J Med Chem, 1978).
